Screening data as filed in PubChem BioAssay.
A selection follows.
PGC1a Ac signal: raises PGC1a acetylation signal in U2OS cells | U2OS PGC1a acetylation AlphaScreen, overnight | activation, % at 15.6 µM | hit rate 0.21% among 350,000;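 active means every replicate reaching activation of at least 50%, whatever the mean replicate activation; inconclusive means replicates that disagree or another doubt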;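 further: hits raise the AlphaScreen acetylation signal above neutral controls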
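System – flag-PGC1a/GCN5 U2OS cells · Quantity – 7000 U2OS cells per well · Signal – AlphaScreen proximity luminescence, anti-acetyl-lysine antibody · Schedule – overnight compound treatment, 37 °C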
Hep G6PC suppr: PGC-1a acetylation activators affecting G6PC expression in hepatocytes; G6PC suppression (normalized activity, % of positive control; higher = more suppression), % at 26 µM; primary mouse hepatocytes, G6PC mRNA qPCR, forskolin; shares compounds with PGC1a Ac signal; 240 tested, under 10 active;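 active means dose curves showing G6PC suppression whose half-maximal dose is at most twice the top valid dose; inconclusive means flat curves with moderate negative activity, or unreliable fits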;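 further: G6PC expression relative to GAPDH housekeeping gene as delta delta Ct; 0% = median of neutral control wells and 100% = median of positive control wells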
Hep PCK1 suppr: PGC-1a acetylation activator altering hepatocyte PCK1 expression. 230 tested, under 10 active. primary mouse hepatocytes, PCK1 mRNA qPCR, forskolin-stimulated. AID 743465. PCK1 expression decrease, unspecified at 26 µM. shares compounds with PGC1a Ac signal;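 active means compounds lowering PCK1 expression whose fitted half-maximal concentration is at most twice the top tested dose; inconclusive means flat fit with moderate opposite-direction effect, or poor fit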;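 further: values are delta delta Ct of PCK1 relative to GAPDH; higher delta delta Ct means lower PCK1 expression so positive values indicate hits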
Hep PGC-1a down: PGC-1a acetylation activators affecting PGC-1a expression in hepatocytes; AID 743467; primary mouse hepatocytes, PGC-1a mRNA qPCR, forskolin; top dose 26 µM; 240 tested, under 10 active; shares compounds with PGC1a Ac signal; max activity (PGC-1a expression decrease), %;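 active means compound lowering PGC-1a expression with fitted half-maximal concentration at most twice its top tested dose; inconclusive means flat curve with moderate opposite-direction effect, or poor fit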;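 further: 0% = neutral control wells median and 100% = positive control wells median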
The depositor's hits bear a star; i = inactive; ? = inconclusive; · = not tested or not shown; [ ] = another dose, or the depositor's remark.

SMILES | PGC1a Ac signal | Hep G6PC suppr | Hep PCK1 suppr | Hep PGC-1a down
CC(=O)Nc1ccc(NC2=C/C(=N/S(=O)(=O)c3cccs3)c3ccccc3C2=O)cc1 | -70 | · | · | ·
CCN(CC)C(=O)[C@H]1CC(CC(=O)NCc2cccc(C(F)(F)F)c2)C(=O)N2CCc3c([nH]c4ccccc34)[C@]12C (stereo partly drawn) | -54 | · | · | ·
Cc1ccc(-c2nnc(Nc3ccccc3)c3ccccc23)cc1S(=O)(=O)NCC1CCCO1 (stereo not drawn) | 120* | · | · | ·
N=c1n(Cc2ccccc2)c2ccccc2n1CC(O)COc1ccc(Cl)cc1Cl (stereo not drawn) | -44 | · | · | ·
COc1ccc(-c2cnc3c(c2)C(=O)N([C@H](C)CO)C[C@H](C)[C@@H](CN(C)C(=O)C2CC2)O3)cc1 | -111 | · | · | ·
Cc1nnc(NCc2ccccc2)c2ccccc12 | ? | · | 11 | 84
CCOC(=O)c1ccc(NC(=O)N2CCc3ccccc3C2)cc1 | ? | 25[8 µM] | 22 | 117
C[C@H](CO)N1C[C@H](C)[C@@H](CN(C)CC2CCOCC2)Oc2ncc(Br)cc2C1=O | -89 | · | · | ·
CC(C)NC(=O)Nc1ccc2c(c1)C(=O)N([C@@H](C)CO)C[C@@H](C)[C@@H](CN(C)S(=O)(=O)c1ccccc1)OCCCC[C@H](C)O2 | -105 | · | · | ·
COc1ccc(C(CNC(=O)c2cccc(N(C)C)c2)N2CCCC2)cc1 (stereo not drawn) | -47 | 176 | 121 | 28
CCOC(=O)C1=CC[C@@H](c2ccc(F)cc2)N(S(=O)(=O)c2ccc(C)cc2)[C@H]1c1ccccc1 | 90* | · | 34 | 93
O=C(Cc1ccccc1)Nc1cccc(-c2nc3ncccc3o2)c1 | 122* | 285 | 108 | 53
C[C@@H]1CN([C@@H](C)CO)C(=O)c2c(c3ccccc3n2C)-c2ccccc2CO[C@@H]1CN(C)C(=O)Nc1ccc(F)cc1 | ? | -2[23.5 µM] | 42[23.5 µM] | 32
O=c1c2c(nc3c(-c4ccc(Cl)cc4)c[nH]n13)CCCC2 | -41 | · | · | ·
Cc1cc2c(c(/C=C/C(=O)c3ccccc3)c1)OC1(C=C2)Oc2ccccc2C(=O)N1C (stereo not drawn) | -50 | · | · | ·
COC(=O)c1cccc2c1-c1ccccc1/C2=N/O | -75 | · | · | ·
O=C(NN1c2ccccc2CCc2ccccc21)c1ccccc1Br | ? | 168 | 102 | 88
C[C@@](Cc1ccc(O)c(O)c1)(NN)C(=O)O | -62 | · | · | ·
C[C@H](CO)N1C[C@H](C)[C@@H](CN(C)C(=O)c2ccccn2)Oc2ncc(-c3cccc(C#N)c3)cc2C1=O | -58 | · | · | ·
Cc1cc(Cn2nc(C(=O)NCc3cccc(C(F)(F)F)c3)cc2-c2ccccc2)on1 | 78* | -60 | ? | 30
O=C1/C(=C/c2ccc(N3CCOCC3)o2)SC(=Nc2ccccc2)N1CCc1c[nH]c2ccccc12 | -62 | · | · | ·
O=C(CN1C(=O)C2CC=CCC2C1=O)Nc1nccs1 (stereo not drawn) | -50 | · | · | ·
O=C(C[C@@H]1CC[C@@H](NC(=O)C2CCC2)[C@H](CO)O1)NCC1CC1 | -56 | · | · | ·
CC(=O)Nc1ccc(Nc2ncnc3c2cnn3-c2ccc(C)cc2C)cc1 | 131* | -73 | · | 130
C[C@H](CO)N1C[C@H](C)[C@@H](CN(C)Cc2ccc3c(c2)OCO3)Oc2cc(Br)ccc2S1(=O)=O | 51* | · | · | ·
SMILES | PGC1a Ac signal | Hep G6PC suppr | Hep PCK1 suppr | Hep PGC-1a down
COC(=O)[C@H](Cc1ccccc1)N(C)S(=O)(=O)c1cccc(S(=O)(=O)N(C)[C@@H](Cc2ccccc2)C(=O)OC)c1 | ? | -83 | · | ?
C#CCN(C[C@@H]1[C@@H](OC(=O)NC2CCCC2)[C@@H](OC(=O)NC2CCCC2)Cn2c(=O)ccc(=O)n21)S(=O)(=O)c1ccc(C)cc1 | 111* | · | · | ·
CC(C)NC(=O)NCC[C@H]1CC[C@H](NC(=O)c2ccc(F)cc2)[C@H](CO)O1 | -55 | · | · | ·
O=C(Nc1cccnc1)c1ccc(Oc2ccccc2)cc1 | 78* | -14 | 9.5 | ?
C[C@@H]1CN([C@H](C)CO)C(=O)c2c(c3ccccc3n2C)-c2ccccc2CO[C@@H]1CN(C)C(=O)c1ccc(F)cc1 | 78* | 61[23.5 µM] | 95[23.5 µM] | 109
O=C(C[C@H]1CC[C@H]2[C@@H](COC[C@@H](O)CN2C(=O)c2cc(Cl)cc(Cl)c2)O1)N1CCc2ccccc2C1 | ? | 26 | 59 | 91
Cc1ccc(S(=O)(=O)N[C@@H]2CC[C@@H](CCNC(=O)c3ccccc3F)O[C@H]2CO)cc1 | -49 | · | · | ·
Cc1ccc(Cl)cc1NC(=O)Cn1nc(-c2cccs2)ccc1=O | -40 | -7 | -25 | 17
CCOC(=O)C1CCCN(S(=O)(=O)c2ccc3c(c2)NC(=O)CO3)C1 (stereo not drawn) | 92* | -23 | · | ?
COc1cccc(N2CCN(c3ncnc4c3[nH]c3ccc(F)cc34)CC2C)c1 (stereo not drawn) | -77 | · | · | ·
CCOC(=O)C1(Cc2ccccc2)CCN(Cc2cccc(OC)c2O)CC1 | 84* | 20 | 39 | ?
O=C(NC(=S)Nc1ccccc1N1CCCC1)c1cccs1 | -51 | · | · | ·
C=CCN(c1ccc(C(=O)Nc2ccc3c(c2)OCO3)cc1)S(C)(=O)=O | -93 | · | · | ·
C[C@@H]1CN([C@H](C)CO)C(=O)CCCn2nncc2CO[C@H]1CN(C)C(=O)Nc1cccc(F)c1 | -57 | · | · | ·
C/C(=N/NC(=O)CNC(=O)c1ccccn1)c1ccc([N+](=O)[O-])cc1 | -44 | · | · | ·
O=C(c1ccc(F)cc1)C(CN1CCOCC1)c1ccccc1 (stereo not drawn) | -60 | · | · | ·
COc1cc(C2Nc3cccc4cccc(c34)N2)ccc1OC(C)=O | -56 | · | · | ·
CN(C)/C=N/c1nc2nccc(-c3ccccn3)n2n1 | -47 | · | · | ·
C[C@H](CO)N1C[C@H](C)[C@H](CN(C)C(=O)CN(C)C)Oc2cc(-c3cncnc3)ccc2S1(=O)=O | -52 | · | · | ·
CCn1nccc1C(=O)Nc1ccccc1OC | -42 | · | · | ·
COc1cc(-c2cnc3c(NC=O)cc(-c4ccccc4Cl)cn23)cc(OC)c1OC | 102* | · | · | ·
CCOC(=O)C1CN(S(=O)(=O)c2ccccc2)c2cc(S(=O)(=O)CC)ccc2O1 (stereo not drawn) | -50 | · | · | ·
CCOc1ccc(Nc2oc(-c3ccc(Cl)cc3)nc2C#N)cc1 | 62* | -53[8 µM] | 54 | 20
Cc1ccc(S(=O)(=O)/N=C2\C=C(Nc3ccc(O)cc3)C(=O)c3ccccc32)cc1 | -86 | · | · | ·
CC(C)C#Cc1cnc2c(c1)C(=O)N([C@H](C)CO)C[C@H](C)[C@H](CN(C)C(=O)c1ccccn1)O2 | -45 | · | · | ·
SMILES | PGC1a Ac signal | Hep G6PC suppr | Hep PCK1 suppr | Hep PGC-1a down
CN(C)C(=O)C[C@@H]1CC[C@@H]2[C@H](COC[C@@H](O)CN2C(=O)C2CCOCC2)O1 | -56 | · | · | ·
Cc1nc(NCCc2ccccc2)c2nnn(Cc3ccccc3Cl)c2n1 | -42 | · | · | ·
C=C[C@H]1C(C(=O)OCC)=CC[C@@H](c2ccccc2)N1S(=O)(=O)c1ccc(C)cc1 | ? | -62 | ? | 57
COc1ccccc1-c1ccc2c(c1)O[C@@H](CN(C)Cc1ccc3c(c1)OCO3)[C@@H](C)CN([C@@H](C)CO)S2(=O)=O | 65* | 553 | 110 | 54
C[C@H](CO)N1C[C@H](C)[C@@H](CN(C)CC2CC2)Oc2cc(-c3cccnc3)ccc2S1(=O)=O | -45 | · | · | ·
O=C(CN1CCC(n2nnc3cc(C(F)(F)F)ccc32)CC1)NCc1cccs1 | · | 14 | 22 | 52
Cc1ccc(S(=O)(=O)N[C@@H]2C=C[C@H](CC(=O)NCCN3CCCCC3)O[C@@H]2CO)cc1 | -58 | · | · | ·
